In ChEMBL document CHEMBL1153353, “Probing of the cis-5-phenyl proline scaffold as a platform for the synthesis of mechanism-based inhibitors of the Staphylococcus aureus sortase SrtA isoform” (Bioorg Med Chem, 2009):
Active and inactive are the calls of the source. The rule behind the calls is not given here.

Molecular target: T1, Sortase A (Staphylococcus aureus, UniProt Q9S446)
T1 sequence (Q9S446 whole entry): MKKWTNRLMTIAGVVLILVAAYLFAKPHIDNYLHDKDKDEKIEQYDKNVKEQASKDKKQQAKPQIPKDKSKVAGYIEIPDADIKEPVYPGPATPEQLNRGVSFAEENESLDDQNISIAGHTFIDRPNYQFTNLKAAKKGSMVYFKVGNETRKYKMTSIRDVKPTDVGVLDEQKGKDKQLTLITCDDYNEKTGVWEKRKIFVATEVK
Assay: Inhibition of 6-His tagged Staphylococcus aureus recombinant sortase delta N24 expressed in Escherichia coli BL21 (DE3)
Method in brief: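 N-terminally His6-tagged SrtA lacking residues 1-24, Ni-chelate purified. 1 μM enzyme pre-incubated with inhibitor 30 min at 37°C, then 2 mM Abz-LPETG-Dap(DNP)-NH2 plus 2 mM NH2-Gly5-OH added. Buffer: 300 mM Tris pH 7.5, 150 mM NaCl, 5 mM CaCl2, 0.1% CHAPS, 2% DMSO. Ran 30 min at 37°C, HCl-quenched. Reverse-phase HPLC at 355 nm gave substrate-to-product conversion, relative to uninhibited controls.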

Compound | IC50 [mM]
CN(C)C(=N)N.O=C(NCCSSCCNC(=O)/C(Cc1ccc(S(=O)(=O)O)c(Br)c1)=N/O)/C(Cc1ccc(O)c(Br)c1)=N/O | 0.0483
C=CS(=O)(=O)[C@H]1C[C@@H](C(=O)OC)N[C@H]1c1ccccc1 (racemic) | 0.85
C=CS(=O)(=O)[C@H]1C[C@]2(C(=O)OC)CCC(=O)N2[C@H]1c1ccc(OC)c(OC)c1 (racemic) | 2.68
C=CS(=O)(=O)[C@H]1C[C@]2(C(=O)OC)CCC(=O)N2[C@H]1c1cccnc1 (racemic) | 2.47
C=CS(=O)(=O)[C@H]1C[C@@H](C(=O)OC)N[C@H]1c1cccc(F)c1 (racemic) | 1.04
C=CS(=O)(=O)[C@H]1C[C@@](CCC(=O)OC)(C(=O)OC)N[C@H]1c1cccnc1 (racemic) | 1.86
C=CS(=O)(=O)[C@H]1C[C@]2(C(=O)OC)CCC(=O)N2[C@H]1c1ccccc1 (racemic) | 2.2
C=CS(=O)(=O)[C@H]1C[C@@H](C(=O)OC)N[C@H]1c1ccccc1F (racemic) | 1.32
C=CS(=O)(=O)[C@H]1C[C@@](CCC(=O)OC)(C(=O)OC)N[C@H]1c1ccc(OC)c(OC)c1 (racemic) | > 5
C=CS(=O)(=O)c1ccccc1 [(ETHENYLSULFONYL)BENZENE] | 0.736
COc1cc(/C=C/C(=O)CC(=O)/C=C/c2ccc(O)c(OC)c2)ccc1O [CURCUMIN] | 0.0375
O=c1c(O)c(-c2ccc(O)cc2O)oc2cc(O)cc(O)c12 [MORIN] | 0.0374

Molecular target: T2, Sortase A (Staphylococcus aureus) (UniProt Q9S446)
T2 sequence (whole entry): T1 sequence (Q9S446 whole entry)
Assay: Inhibition of 6-His tagged Staphylococcus aureus recombinant sortase delta N24 expressed in Escherichia coli BL21 (DE3) at 5 mM
Method in brief: (§1)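 His6-SrtAΔN24 (1 μM) was pre-incubated with inhibitor for 30 min at 37°C in 300 mM Tris pH 7.5, 150 mM NaCl, 5 mM CaCl2, 0.1% CHAPS and 2% DMSO. The reaction was started with 2 mM Abz-LPETG-Dap(DNP)-NH2 plus 2 mM NH2-Gly5-OH, run 30 min at 37°C, and quenched with 1.2 M HCl. Substrate and product were separated by reverse-phase HPLC and read at 355 nm. Percent substrate conversion came from peak areas.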

Compound | Activity | inhibition [%]
C=CS(=O)(=O)[C@H]1C[C@@H](C(=O)OC)N[C@H]1c1ccccc1 (racemic) | Active | 
C=CS(=O)(=O)[C@H]1C[C@@H](C(=O)OC)N[C@H]1c1cccc(F)c1 (racemic) | Active | 
C=CS(=O)(=O)[C@H]1C[C@@H](C(=O)OC)N[C@H]1c1ccccc1F (racemic) | Active | 
COC(=O)[C@@H]1C[C@@H](C#N)[C@H](c2ccccc2F)N1 (racemic) |  | 20
COC(=O)[C@@H]1C[C@H](C#N)[C@H](c2ccccc2)N1 (racemic) | inactive | 
COC(=O)[C@@H]1C[C@H](C#N)[C@H](c2ccccc2)N1C (racemic) | inactive | 
COC(=O)[C@@H]1C[C@H](C#N)[C@H](c2ccccc2F)N1C (racemic) |  | 20

Other lines, results leading:

Activity | inhibition [%] | Compound
inactive |  | COC(=O)[C@@H]1C[C@@H](C#N)[C@H](c2cccc(Cl)c2)N1 (racemic)
inactive |  | COC(=O)[C@@H]1C[C@@H](C#N)[C@H](c2cccc(F)c2)N1 (racemic)
inactive |  | COC(=O)[C@@H]1C[C@@H](C#N)[C@H](c2cccc(F)c2F)N1 (racemic)
 | 20 | COC(=O)[C@@H]1C[C@@H](C#N)[C@H](c2ccccc2)N1 (racemic)
 | 20 | COC(=O)[C@@H]1C[C@H](C#N)[C@H](c2cccc(Cl)c2)N1 (racemic)
inactive |  | COC(=O)[C@@H]1C[C@H](C#N)[C@H](c2cccc(F)c2)N1 (racemic)
inactive |  | COC(=O)[C@@H]1C[C@H](C#N)[C@H](c2cccc(F)c2F)N1 (racemic)
inactive |  | COC(=O)[C@@H]1C[C@H](C#N)[C@H](c2cccc(F)c2F)N1C (racemic)
 | 20 | COC(=O)[C@@H]1C[C@H](C#N)[C@H](c2ccccc2F)N1 (racemic)
inactive |  | COC(=O)[C@]1(C)C[C@@H](C#N)[C@H](c2ccc(Cl)cc2)N1 (racemic)
inactive |  | COC(=O)[C@]1(C)C[C@@H](C#N)[C@H](c2ccccc2C)N1 (racemic)
inactive |  | COC(=O)[C@]1(C)C[C@@H](C#N)[C@H](c2ccccc2Cl)N1 (racemic)
inactive |  | COC(=O)[C@]1(C)C[C@H](C#N)[C@H](c2ccc(Cl)cc2)N1 (racemic)
inactive |  | COC(=O)[C@]1(C)C[C@H](C#N)[C@H](c2ccccc2C)N1 (racemic)
inactive |  | COC(=O)[C@]1(C)C[C@H](C#N)[C@H](c2ccccc2C)N1C (racemic)
inactive |  | COC(=O)[C@]1(C)C[C@H](C#N)[C@H](c2ccccc2Cl)N1 (racemic)
 | 20 | COC(=O)[C@]1(C)C[C@H](C#N)[C@H](c2ccccc2Cl)N1C (racemic)
inactive |  | Cc1cn(C[C@@H]2C[C@H](C#N)[C@H](c3ccccc3)N2C)c(=O)[nH]c1=O (racemic)

Molecular target: T2, Sortase A (Staphylococcus aureus)
Assay: Inhibition of 6-His tagged Staphylococcus aureus recombinant sortase delta N24 expressed in Escherichia coli BL21 (DE3) at 1 mM
Method in brief: as §1

inhibition [%] | Compound
6 | Cc1cn(C[C@@H]2C[C@H](C#N)[C@H](c3ccccc3)N2C)c(=O)[nH]c1=O (racemic)
